# Assay results collected from several papers.
# Compare with care: the assays were run in different laboratories.
# Read-out: cell growth or viability
SMILES,cell line,assay,conditions,IC50 [µM]
O=[N+]([O-])c1ccc(NCCCCCCN=C=S)c2nonc12,PC-3,MTT,24 h,1
CC(C)[C@H](NC(=O)[C@H](CCCCN)NC(=O)[C@H](Cc1c[nH]c2ccccc12)NC(=O)[C@H](Cc1c[nH]c2ccccc12)NC(=O)[C@H](CCCNC(=N)N)NC(=O)[C@H](Cc1c[nH]c2ccccc12)NC(=O)[C@H](CCCNC(=N)N)NC(=O)[C@@H](N)CCCNC(=N)N)C(=O)N[C@@H](Cc1c[nH]cn1)C(=O)N[C@@H](Cc1c[nH]c2ccccc12)C(=O)N[C@@H](Cc1c[nH]cn1)C(=O)N[C@@H](CCC(=O)O)C(=O)N[C@@H](Cc1c[nH]c2ccccc12)C(N)=O,A549,MTT,24 h,> 500
CC(=N)S,NIH3T3,,96 h,109
COc1cc(C(=O)c2nc(-c3ccc4[nH]ccc4c3)c[nH]2)cc(OC)c1OC,PC-3,MTS,72 h,0.0277
CC[C@H](C)[C@H](NC(=O)[C@H](CCCNC(=N)N)NC(=O)CNC(=O)[C@H](CCCCN)NC(=O)[C@H](CCCNC(=N)N)NC(=O)[C@H](CCCNC(=N)N)NC(=O)[C@H](CC(C)C)NC(=O)[C@H](CCC(N)=O)NC(=O)CNC(=O)[C@H](CCCCN)NC(=O)[C@@H](N)CCSC)C(=O)N[C@@H](CCCNC(=N)N)C(N)=O,A549,MTT,24 h,> 500
COc1c(C)c2c(c(O)c1C/C=C(\C)CCC(=O)O)C(=O)OC2,JIMT-1,,,1.15
CC(C)C[C@H](NC(=O)[C@@H](N)CCCNC(=N)N)C(=O)N[C@@H](CCCNC(=N)N)C(=O)N[C@@H](CCCCN)C(=O)N[C@@H](Cc1ccccc1)C(=O)N[C@@H](CCCNC(=N)N)C(=O)N[C@@H](CCCNC(=N)N)C(=O)N[C@@H](CCCNC(=N)N)C(=O)N[C@@H](Cc1ccccc1)C(=O)N[C@@H](CCCNC(=N)N)C(=O)N[C@@H](CCCCN)C(=O)N[C@@H](CCC(=O)O)C(=O)NCC(N)=O,A549,MTT,24 h,> 500
N.N.[Cl][Pt][Cl],NIH3T3,,"96 h, 3D culture",33.8
O=C1CCP(c2ccccc2)CC1,PC-3,MTT,72 h,84.2
COc1cc(C(=O)c2nc(-c3cccc4occc34)c[nH]2)cc(OC)c1OC,PC-3,MTS,72 h,0.0614
N.N.[Cl][Pt][Cl],MEG-01,ATP luminescence,72 h,5.17
COc1cc(C(=O)c2nc(-c3cccc4[nH]ccc34)cn2C)cc(OC)c1OC,PC-3,MTS,72 h,0.17
CC(C)C[C@H](NC(=O)[C@H](CCCCN)NC(=O)[C@H](Cc1c[nH]c2ccccc12)NC(=O)[C@H](Cc1c[nH]c2ccccc12)NC(=O)[C@H](CCCNC(=N)N)NC(=O)[C@H](Cc1c[nH]c2ccccc12)NC(=O)[C@H](Cc1c[nH]cn1)NC(=O)[C@@H](N)CCCNC(=N)N)C(=O)N[C@@H](Cc1c[nH]cn1)C(=O)N[C@@H](Cc1c[nH]c2ccccc12)C(=O)N[C@@H](CCCNC(=N)N)C(=O)N[C@@H](CCC(=O)O)C(=O)N[C@@H](Cc1c[nH]c2ccccc12)C(N)=O,A549,MTT,24 h,71
COc1cc(C(=O)c2nc(-c3cccc4c3ccn4C)c[nH]2)cc(OC)c1OC,PC-3,MTS,72 h,0.0127
N.N.[Cl][Pt][Cl],A549,MTT,48 h,15.8
